Screening results (PubChem)
Compounds with a hit are over-represented: about 1.8% of the library has one in this group of screens.
HTRA1 inhibitor = blocks human HTRA1 serine peptidase; Q92743; recombinant HTRA1, FP-rhodamine activity-based probe, fluorescence polarization; inhibition, % at 5.96 µM; 340,000 tested, 0.5% active; in the data active means inhibition above about 36%;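 further: 0% = enzyme with DMSO and 100% = wells lacking enzyme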
SIAE primary = inhibitors of human sialic acid acetylesterase SIAE. SIAE FP-Rh probe binding, fluorescence polarization. inhibition, % at 9.66 µM. Q9HAT2. 370,000 tested, 0.69% active;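 active means inhibition above a cutoff: mean of compounds within the control limits plus 3 SD of those, cut at about 17% in these data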;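 further: 0% = plate median of compound wells and 100% = probe without SIAE protein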
Target sequence (Q9HAT2 whole entry, looked up): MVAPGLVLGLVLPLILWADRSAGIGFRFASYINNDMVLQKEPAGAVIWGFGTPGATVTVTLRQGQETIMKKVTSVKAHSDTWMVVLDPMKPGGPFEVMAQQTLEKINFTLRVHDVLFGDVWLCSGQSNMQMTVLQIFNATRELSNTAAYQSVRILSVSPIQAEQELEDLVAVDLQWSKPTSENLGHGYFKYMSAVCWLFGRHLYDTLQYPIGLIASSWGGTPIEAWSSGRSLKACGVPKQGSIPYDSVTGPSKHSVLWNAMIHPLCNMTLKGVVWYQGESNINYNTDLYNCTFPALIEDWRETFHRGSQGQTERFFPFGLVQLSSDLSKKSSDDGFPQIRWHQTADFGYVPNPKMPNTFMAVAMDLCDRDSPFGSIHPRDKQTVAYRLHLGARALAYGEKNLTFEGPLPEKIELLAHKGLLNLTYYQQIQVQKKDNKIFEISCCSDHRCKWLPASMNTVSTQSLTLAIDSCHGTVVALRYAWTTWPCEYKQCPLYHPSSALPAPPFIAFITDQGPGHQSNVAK
DDE Tn7 FP inh = disrupts Tn7 cyclic peptide binding to fibrin D-Dimer-E complex. 370,000 tested, 0.13% active. inhibition, % at 8.3 µM. AID 720508. FP displacement of FITC-Tn7 peptide from fibrin DD(E); 0% = median of compound wells per plate;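 active means inhibition above the mean of compounds falling within the control limits plus 3 SD of them, cut at about 14% in these data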;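 further: 0% = plate median of compound wells and 100% = 10 µM Aha-Tn7 peptide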
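Assay system: Fibrin-DD(E) protein isolated from polymerized human fibrin clots; read-out basis: percent inhibition; medium: Tris/NaCl/CaCl2 buffer, pH 7.8; signal: FP measurement; incubation: 10 min plus 3 h, room temperature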
TCR-CD3 inh = inhibitors of human TCR-CD3 interaction; TAMRA-labeled TCR probe fluorescence, biochemical; inhibition, % at 9.4 µM; 360,000 tested, 0.37% active; AID 651800; in the data active means inhibition above about 19%;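 further: recombinant mutant TCR 2C K166C tagged with TAMRA read by polarization; 0% = receptor in buffer alone and 100% = receptor with positive control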
DDE Tn6 FP inh = DD(E)-Tn6 binding inhibition, primary FP screen. inhibition, % at 8.3 µM. AID 720509. P02675. Fibrin DD(E) TRITC-Tn6 fluorescence polarization displacement. 370,000 tested, 0.21% active;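 active means inhibition above a per-campaign cutoff: mean of compounds within control limits plus 3 SD, cut at about 15% in these data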;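 further: 0% = median of all compound wells on the plate and 100% = blocking peptide control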
ABHD4 inh = inhibitors of mouse ABHD4 | purified mABHD4, FP-Rh probe fluorescence polarization | AID 720543 | 370,000 tested, 0.54% active | inhibition, % at 8.92 µM;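 active means inhibition exceeding the mean over every tested compound plus 3 SD, cut at about 30% in these data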;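 further: 0% = plate median of compound wells and 100% = S159A mutant with DMSO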
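Test system: mABHD4 protein; Read-out basis: % inhibition; Incubation: 45 min + 60 min at 25 °C; Repeats: single replicate; Technique: fluorescence polarization with parallel and perpendicular emission, 525/598 nm; Compound: 8.92 µM, single dose; Benchmarks: full inhibition S159A mutant plus DMSO, zero as sample-well median.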
HTRA1 inh conf = confirmation of human HTRA1 inhibitors | 1,600 tested, 66% active | shares compounds with HTRA1 inhibitor | recombinant HTRA1, FP-rhodamine activity-based probe, fluorescence polarization | inhibition, % at 5.96 µM;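 active means mean inhibition over three repeats above a set limit taken from the earlier primary screen, cut at about 37% in these data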;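 further: 0% = HTRA1 with DMSO and 100% = wells lacking HTRA1; inhibitors block probe binding so polarization drops and inhibition rises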
Active calls of the source: *; · = not tested or not shown; + = active, no number.

SMILES	HTRA1 inhibitor	SIAE primary	DDE Tn7 FP inh	TCR-CD3 inh	DDE Tn6 FP inh	ABHD4 inh	HTRA1 inh conf
CC1(C)CCCN(C(=O)c2ccc3c(c2NCCO)C(=O)c2ccccc2C3=O)C1	42*	6	-1	-17	1	5	39*
O=C(CCc1c[nH]c2ccccc12)Nc1ccc(S(=O)(=O)Nc2ncccn2)cc1	-1	11	2	-4	-3	2	·
Cc1ccc(CC2CC(=O)N(CCc3ccccc3)C2=O)cc1 (configuration not stated)	4	-6	8	3	2	3	·
Nc1[nH]n(-c2ccccc2)c(=O)c1N=Nc1ccc(F)cc1	·	11	6	·	-5	27	·
CCOC(=O)C(C)/C(C)=N/NC(=O)c1cc2ccccc2cc1O (configuration not stated)	43*	14	1	1	0	18	28
O=C(Oc1c(CN2CCOCC2)cc(Cl)c2cccnc12)c1ccccc1Cl	37*	16	-5	-5	-3	12	39*
COc1ccc2c(c1)c(C(=O)N/N=C/c1ccc(O)c(O)c1)c(C)n2C	43*	-3	0	5	-10	16	64*
O=C1c2cc(Br)ccc2N(Cc2ccc(Br)cc2)S(=O)(=O)C1c1cc(Cl)c(Cl)cc1[N+](=O)[O-] (configuration not stated)	53*	·	·	·	·	·	·
COc1cc(NC(=O)CSc2ccccc2)c(C(=O)O)cc1OC	1	2	-5	11	10	-1	·
Cc1cc(C)c2nc(NNC(=O)c3ccc(S(=O)(=O)N4CCc5ccccc5C4)cc3)sc2c1	52*	6	5	3	-6	6	48*
CC(C)NC(=S)N/N=C/c1cc(Br)ccc1O	37*	16	0	9	6	8	49*
O=C(N/N=C1/CCSC1)c1cc(Br)ccc1O	45*	10	10	17	-3	11	21
FC(F)(F)c1cnc(NNC(=S)Nc2ccc(Cl)cc2)c(Cl)c1	49*	8	1	-2	-34	14	54*
CC(/C=C/c1ccco1)=N\NC(=O)c1cccnc1	-6	5	6	12	-1	2	·
COc1cc(N=Nc2ccc(Br)cc2)cc(C=O)c1O	46*	-8	-13	12	-2	12	56*
COc1ccc(C[N+]2=C(N)NC3=C4CCCCC4n4c(=O)n(-c5ccccc5)c(=O)n4C3C2)c(OC)c1 (configuration not stated)	·	0	1	·	2	20	·
C=CCn1c(C)cc(-c2csc(N)n2)c1C	60*	8	0	1	3	20	31
CC(NCc1ccco1)C(=O)N1CCN(c2ccc(F)cc2)CC1 (configuration not stated)	·	5	0	·	4	-3	·
COCCN=c1scc(-c2cccs2)n1/N=C/c1ccc(O)c(O)c1O	79*	-3	-5	5	-2	55*	67*
C=CCn1c(O)c(C(CC)=Nc2ccccc2NC(=O)CC)c(=O)[nH]c1=O	-5	6	7	4	1	7	·
COc1ccc(C=NNc2nc3ccccc3s2)cc1	2	9	-2	5	-3	9	·
COc1ccccc1NS(=O)(=O)c1cc(N)ccc1N1CCOCC1	37*	6	7	-4	-1	3	-13
CN(CCCOC(=O)CC1C=CCC1)C1CN(Cc2cn(Cc3ccccc3Cl)nn2)S(=O)(=O)C1 (configuration not stated)	·	0	6	·	-9	-3	·
Cc1cccc(OCC(=O)NCc2ccccc2)c1	2	-5	-9	0	1	9	·
Fc1ccc(NC(=S)NNc2ncc(C(F)(F)F)cc2Cl)c(F)c1	46*	5	5	11	-15	7	69*
SMILES	HTRA1 inhibitor	SIAE primary	DDE Tn7 FP inh	TCR-CD3 inh	DDE Tn6 FP inh	ABHD4 inh	HTRA1 inh conf
COc1ccc2[nH]c(O)c(N=NC(=O)c3ccc(NS(=O)(=O)c4cccs4)cc3)c2c1	45*	17	0	3	2	29	34
c1ccc(-c2cc(-c3nnc4sc(Cc5cccs5)nn34)[nH]n2)cc1	·	-17	0	·	-6	-22	·
COc1ccc(/C=N\NC(=O)CN2CCN(Cc3ccccc3)CC2)cc1OCc1ccccc1	·	-6	0	·	4	3	·
CCCCOCCCNC(=O)C[C@H]1C(=O)N(Cc2ccc(OC)cc2)C2=CCCC[C@@]21C(=O)OCC	·	10	-6	·	-5	3	·
COc1ccc(CN2C(C(=O)NC3CCCC3)CSCCS2(=O)=O)cc1 (configuration not stated)	·	0	4	·	4	-8	·
Nc1cc(N)c(OCC(F)(F)F)cc1OCC(F)(F)F	48*	·	·	·	·	·	34
O=C(CN1C(=O)S/C(=C\c2ccc(O)c([N+](=O)[O-])c2)C1=O)Nc1ccc(N2CCOCC2)cc1	5	6	0	-1	6	6	·
CCOC(=O)C1C2C=CC3(CN(c4ccc(Cl)c(F)c4)C(=O)C13)O2 (configuration not stated)	3	-7	0	-6	0	1	·
Cc1ccccc1C(=O)Nc1nncs1	-2	1	-7	3	0	3	·
CCc1ccc(C(=O)/C=C2\Sc3ccccc3NC2=O)cc1	59*	6	-2	10	-5	-9	93*
Cc1ccc(Nc2nc(-c3c(C)nc4ccccn34)cs2)cc1	20	7	10	-6	-4	35*	·
O=[N+]([O-])c1ccc(N=Nc2ccc(O)cc2O)cc1	0	4	-8	2	9	25	·
Cc1cc(-c2ccccc2)nc(N/N=C/c2ccc(O)cc2O)n1	41*	14	7	-2	-2	24	75*
COC(=O)[C@H](CC(C)C)N(CCCc1cn(Cc2ccccc2)nn1)S(=O)(=O)c1ccccc1Br	·	-6	-5	·	4	-9	·
COc1ccc(CCNC(=O)Nc2ccc3c(c2)[C@]2(CC(=O)N(CC(C)C)C2c2ccccc2)C(=O)N3C)cc1OC (some centres not stated)	·	-3	-3	·	0	-8	·
O=C(Oc1cncc(Cl)c1)c1ccco1	1	0	-5	2	0	0	·
Cc1ccc(NC(=S)NNc2ncc(C(F)(F)F)cc2Cl)cc1	38*	1	-4	-2	-12	8	36
O=C(N/N=C/c1cc2c(cc1[N+](=O)[O-])OCO2)c1ccccn1	12	0	-1	-5	3	6	·
COc1ccc(-c2nn(-c3ccccc3)cc2/C=N/N2C(=O)CSC2=S)cc1	68*	-1	6	9	-11	22	53*
O=C(Oc1ccc(Cl)c2cccnc12)c1cccnc1	71*	8	0	0	2	2	82*
Cc1cccc(-c2n[nH]c(=S)n2/N=C/C=C/c2ccco2)c1	33	5	3	14	-9	22	·
